Molecules are shown by their SMILES.

The nature of this series: Toxicity liver stage against HepG2, at 10uM. In kind it is cell-based. More on the design: test concentration 10 uM, cell line HepG2-A16-CD81EGFP. Conditions: human, HepG2-A16-CD81EGFP cells; read-out: INHIBITION
Put shortly:
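Uninfected HepG2-A16-CD81EGFP cells, 3 × 10^3 per well, 1536-well, plated on prespotted compound at 10 μM final, parasite-free screening media added to match infected plates; puromycin 10 μM positive, DMSO 0.5% negative; run in parallel with 48 h PbLuc assay at 37 °C, 5% CO2; viability by CellTiter-Glo luminescence, normalized to controls.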
`CC(C)(C)NC(=O)c1ccc(COCC(F)(F)F)o1`: the cytotoxicity at 10 µM is -0.585%.

Turning to `CCC(CC)C(=O)n1ccn(S(=O)(=O)c2ccc(C)cc2)c1=O`, the cytotoxicity at 10 µM turned out to be 11.5%.

Regarding `COc1coc(C(=O)Nc2ccncc2)cc1=O`, the cytotoxicity at 10 µM is -14.4%.

For the compound `O=C1CCSCC(C(=O)NCc2nc(-c3ccccc3)no2)N1` (stereo unspecified), the cytotoxicity at 10 µM is -4.66%.

In the case of `CN(C)C(=O)[C@H]1CC[C@@H]2[C@@H](CCN2C(=O)N(C)C)O1`, the cytotoxicity at 10 µM stood at 20.3%.

`COc1ncccc1CN1CC[C@H]2O[C@H](c3nnc(C)o3)CC[C@H]21`: the cytotoxicity at 10 µM is 15.1%.

With `CN1C(=O)C2(CCN(C(=O)c3cccnc3)CC2)c2cccc(F)c21`, the cytotoxicity at 10 µM is -1.06%.

Take `CN(C)C(=O)C1OC2(CCN(C(=O)N(C)C)CC2)c2ccccc21` (stereo unspecified): the cytotoxicity at 10 µM turned out to be 8.04%.

Turning to `Cc1cc(C)c(C#N)c(N2CCC(Cc3ccccc3)CC2)n1`, the cytotoxicity at 10 µM is -11.8%.

On to `O=C(COCC(=O)N1CCCCCC1)NCc1cccc(Br)c1`, for which the cytotoxicity at 10 µM came to 1.47%.

Consider `COc1ccc(-c2cc(C(=O)N3N=C(C)CC3(O)C(F)(F)F)[nH]n2)cc1` (stereo unspecified), for which the cytotoxicity at 10 µM was 1.36%.

As to `O=C(O)C1CCCN1c1nc(C2CC2)cc(C(F)(F)F)n1` (stereo unspecified), the cytotoxicity at 10 µM was determined as 7.55%.

As for `c1cnc(CC2COCCN(C3CCCCC3)C2)cn1` (stereo unspecified), the cytotoxicity at 10 µM came to 0.514%.

Turning to `CCN(Cc1ccncc1)CC1(C)Cc2c(N)nc(N)nc2O1` (stereo unspecified), the cytotoxicity at 10 µM was 2.15%.

For `CS(=O)(=O)N1CC2(CCN(Cc3ccccn3)C2)Cc2ccccc21` (stereo unspecified), the cytotoxicity at 10 µM turned out to be 8.08%.

Consider `COC(=O)c1ncccc1N1CCN(C(=O)CN2CCOCC2)CC1`, for which the cytotoxicity at 10 µM stood at 16.7%.

For the compound `O=C(C(c1ccccc1)S(=O)(=O)c1ccccn1)N1CCCC1` (stereo unspecified), the cytotoxicity at 10 µM amounted to 7.27%.

Regarding `CC(C(=O)NC1CCCC1)S(=O)(=O)Cc1noc(C(C)(C)C)n1` (stereo unspecified), the cytotoxicity at 10 µM was -9.41%.

Turning to `COc1ccncc1NC(=O)C1(c2ccccc2)CC1`, the cytotoxicity at 10 µM was determined as 2.72%.

Turning to `Cc1cc(C(=O)N(C)CCN(C)C(=O)OC(C)(C)C)oc1C`, the cytotoxicity at 10 µM was determined as 3.51%.

`Cc1ccc(CC(NC(=O)CN(C)C2CC2)c2ccccn2)cc1` (stereo unspecified): the cytotoxicity at 10 µM was found to be 5.33%.

Take `O=S(=O)(Cc1nc(C2CC2)no1)c1cc(F)ccc1F`: the cytotoxicity at 10 µM turned out to be 7.81%.

In the case of `CC(C)Cn1ncc(C(=O)O)c1C1CC1`, the cytotoxicity at 10 µM was -14%.

As to `CCc1ccc(C(COC)NC(=O)c2ccc(F)c(NC(C)=O)c2)o1` (stereo unspecified), the cytotoxicity at 10 µM was -11.1%.

On to `CC(=O)N(Cc1ncc(C)o1)C1CCN(Cc2cnc(C)s2)C1` (stereo unspecified), for which the cytotoxicity at 10 µM came to 5.42%.

For the compound `COc1cc(CN(C)C(=O)NC2CC2)ccc1SC`, the cytotoxicity at 10 µM was -8.01%.

On to `COc1cc(CN(C)C(=O)NCC(=O)NC(C)C)ccc1SC`, for which the cytotoxicity at 10 µM is -15.5%.

For `Cc1ccc(CNC(=O)NC(C)CN2CCOCC2)s1` (stereo unspecified), the cytotoxicity at 10 µM was -14.1%.

In the case of `Cc1cnn(CC2CCCN2C(=O)Cc2c(C)noc2Cl)c1` (stereo unspecified), the cytotoxicity at 10 µM worked out at 0.471%.

Consider `CCC(C)NC(=O)NCCC(=O)N1CCN(c2ccccn2)CC1` (stereo unspecified), for which the cytotoxicity at 10 µM came to 4.22%.

Take `Cc1cc(C(C)NC(=O)CCn2nnc3ccccc3c2=O)c(C)o1` (stereo unspecified): the cytotoxicity at 10 µM stood at 3.81%.

As to `COCCC1(CNC(=O)NCC2CCCS2)CCCC1` (stereo unspecified), the cytotoxicity at 10 µM is 0.96%.

As to `O=C(Nc1cccnc1)NC(CCCO)c1ccccc1` (stereo unspecified), the cytotoxicity at 10 µM is -4.4%.

`O=C1CCCc2[nH]c(=O)c(C(=O)N3CCc4ccccc4C3)cc21`: the cytotoxicity at 10 µM is 14.6%.

On to `O=c1cc(CNCc2ccc3c(c2)OCO3)nc2ccccn12`, for which the cytotoxicity at 10 µM was -6.17%.

As for `Cc1cccc(NS(=O)(=O)c2cc(C(=O)O)oc2C)c1`, the cytotoxicity at 10 µM was -9.15%.

Consider `Cc1ccc(S(=O)(=O)NCCNC(=O)c2ccoc2)cc1F`, for which the cytotoxicity at 10 µM was -5.69%.

Turning to `CCOC(=O)c1c(NC(=O)CN2CCN(C(C)=O)CC2)sc2c1CCC2`, the cytotoxicity at 10 µM is -5.33%.

Consider `CO[C@H]1CC[C@H]2[C@H]1OCCN2C(=O)CCOc1ccccc1`, for which the cytotoxicity at 10 µM was -95%.

In the case of `CS(=O)(=O)NC[C@]12COC[C@H]1CN(C(=O)CC1CCCC1)C2`, the cytotoxicity at 10 µM was -101%.

Turning to `O=C(c1cscn1)N1CCC[C@]2(C[C@H](OCC3CC3)CO2)C1`, the cytotoxicity at 10 µM is -2.86%.

In the case of `COc1ccccc1CN1CCC2(CC1)CC(Oc1ccccn1)CO2` (stereo unspecified), the cytotoxicity at 10 µM is -1.96%.

As to `COc1ccccc1OC1CN(Cc2ccc(C(=O)O)cc2)C1`, the cytotoxicity at 10 µM was -8.98%.

As for `COc1cccc2c1OCC(NCCCOc1cccnc1)C2` (stereo unspecified), the cytotoxicity at 10 µM was determined as 1.52%.

Turning to `COCCN(C)C(C(=O)O)c1ccc(F)c(C)c1` (stereo unspecified), the cytotoxicity at 10 µM came out at 1.87%.

Regarding `Cc1nc2c(c(=O)n1C)CCN(C(=O)CCc1ccccc1O)CC2`, the cytotoxicity at 10 µM is 0.53%.

For `CCn1nc(CC(C)C)cc1C(=O)N1CCCC(C#N)C1` (stereo unspecified), the cytotoxicity at 10 µM is -8.2%.

Consider `Cc1cc(C)n(CCCN(C)Cc2cn[nH]c2-c2ccc(F)cc2)n1`, for which the cytotoxicity at 10 µM is 2.09%.

For the compound `Cc1nc(CN2CCCC23CCN(c2nc4ccccc4s2)CC3)co1`, the cytotoxicity at 10 µM was -1.99%.

As for `CC(C)c1nccn1C(C)C(=O)NC1CCN(S(C)(=O)=O)CC1` (stereo unspecified), the cytotoxicity at 10 µM was -2.86%.

On to `COc1cccc2c1OCCCN(Cc1ccc(C(N)=O)c(=O)[nH]1)C2`, for which the cytotoxicity at 10 µM is 4.82%.

`Cc1ccc(-c2nc(CC3CCN(C)CC3)no2)cc1N1CCNC1=O`: the cytotoxicity at 10 µM was -11.8%.

In the case of `COCC(=O)N1CCC2(CC1)CC(=O)N(Cc1ccc(Cl)cc1)C2`, the cytotoxicity at 10 µM stood at 0.96%.

On to `CC(C)n1ccnc1C1CCCN(c2ncccc2C(N)=O)C1` (stereo unspecified), for which the cytotoxicity at 10 µM was -9.53%.

Consider `N#Cc1cccc(NC2CC(=O)N(Cc3ccccc3Cl)C2)n1` (stereo unspecified), for which the cytotoxicity at 10 µM came out at 4.37%.

Take `CCOCCC(=O)NCC1CCCO1` (stereo unspecified): the cytotoxicity at 10 µM stood at 6.56%.

Take `Cc1nc[nH]c1CN1CCN(C(=O)C2(C)CC2)[C@H]2CS(=O)(=O)C[C@H]21`: the cytotoxicity at 10 µM is -4.76%.

On to `CC(C)[C@H]1CN(C(=O)CO)C[C@@H]1N(C)C`, for which the cytotoxicity at 10 µM was 7.1%.

For `COCCN(C)CCN1CC2(CCN(C3CCNCC3)CC2)OC1=O`, the cytotoxicity at 10 µM came out at 1.64%.

Turning to `CCCNS(=O)(=O)c1ccc2[nH]c(=O)cc(C)c2c1`, the cytotoxicity at 10 µM was -3.37%.

With `O=C(c1cccnc1N1CCN(Cc2ccoc2)CC1)N1CCCCC1`, the cytotoxicity at 10 µM was -3.68%.

Take `CN1Cc2ccccc2CC1C(=O)N1CCN(CCS(C)(=O)=O)CC1` (stereo unspecified): the cytotoxicity at 10 µM stood at 15.1%.

On to `CCc1nc(CN(C)C2CCCN(c3cccnn3)C2)no1` (stereo unspecified), for which the cytotoxicity at 10 µM was -5.87%.

In the case of `Cc1noc(NC(=O)CCNC(=O)c2ccc(Br)cc2)n1`, the cytotoxicity at 10 µM worked out at 0.449%.

As for `Cc1ccc(F)c(NS(=O)(=O)c2cc3c(c(C(=O)O)c2)OCCO3)c1`, the cytotoxicity at 10 µM was -5.32%.

In the case of `CCOc1cc(C(=O)N2CCCC(c3noc(C(C)C)n3)C2)ccn1` (stereo unspecified), the cytotoxicity at 10 µM is -6.73%.

In the case of `CCNc1cc2c(nn1)CCN(C(=O)c1c(C)noc1C)C2`, the cytotoxicity at 10 µM was -5.76%.

In the case of `CC(=O)N(Cc1ncc(C(C)C)o1)C1CCN(Cc2cc(C)no2)C1` (stereo unspecified), the cytotoxicity at 10 µM was -5.89%.

Regarding `CC(=O)c1cccc(NC(=O)Cn2nc(-c3cccs3)oc2=O)c1`, the cytotoxicity at 10 µM worked out at 4.78%.

`O=C(CCCOc1ccccc1)N1CCCC(n2cncn2)C1` (stereo unspecified): the cytotoxicity at 10 µM is -8.57%.

With `COc1cccc(-n2nnc(C(=O)N3CCOC(C)C3)c2C)c1` (stereo unspecified), the cytotoxicity at 10 µM was -9.95%.

With `N#Cc1cccnc1N1CCCN(C(=O)CCn2cncn2)CC1`, the cytotoxicity at 10 µM came out at 0.111%.

With `CC1CN(C(=O)NCCNc2cnccn2)CCO1` (stereo unspecified), the cytotoxicity at 10 µM was 5.31%.

Regarding `CC(C)Oc1cccc(CNC(=O)NC(C)(C(=O)O)c2ccco2)c1` (stereo unspecified), the cytotoxicity at 10 µM was -2.77%.

In the case of `CCCNC(=O)CN1CCC(C(=O)Nc2cnn(CC)c2)CC1`, the cytotoxicity at 10 µM is -2.04%.

Turning to `Cc1cc(C)n(CC2CCCN2C(=O)c2cnn(C)c2C2CC2)n1` (stereo unspecified), the cytotoxicity at 10 µM is -0.489%.

For the compound `COc1cc(CNC(=O)CNc2cc(Cl)ccc2OC)ccn1`, the cytotoxicity at 10 µM is -8.92%.

In the case of `FC(F)(F)Cn1ccnc1CN1CCCC1c1noc(C2CC2)n1` (stereo unspecified), the cytotoxicity at 10 µM amounted to 1.78%.

With `CN(Cc1nnc(C2CC2)o1)C1CCN(CCCc2cnn(C)c2)C1` (stereo unspecified), the cytotoxicity at 10 µM was 5.27%.

As to `COCc1nc(C(=O)N2CCCC2c2ccccc2C)cs1` (stereo unspecified), the cytotoxicity at 10 µM was found to be 4.28%.

With `Cc1cnn(CCC(=O)N2CCN(c3ncccc3Cl)CC2)c1`, the cytotoxicity at 10 µM came to 2.41%.

With `CC(O)CN1CCC(CNCc2cccc(Br)c2)CC1` (stereo unspecified), the cytotoxicity at 10 µM was -12.1%.

For `CN(C)C(=O)c1ccc(CNC(=O)NCCN(C)C2CCCC2)cc1`, the cytotoxicity at 10 µM was -5.58%.

For `COCCc1noc(CN2CCOC(Cn3nc(C)cc3C)C2)n1` (stereo unspecified), the cytotoxicity at 10 µM is -6.66%.

Turning to `Cc1ncsc1C(=O)N1CCCN(Cc2cscn2)CC1`, the cytotoxicity at 10 µM was -9.67%.

As for `CCOc1ccc(C(=O)N2CCN(c3nccn3C)CC2)cc1`, the cytotoxicity at 10 µM worked out at 5.89%.

Take `CC(C)(C)Nc1c(C2CCCN(C(=O)C3CC3)C2)nc2ccccn12` (stereo unspecified): the cytotoxicity at 10 µM was 8.07%.

Consider `Fc1cccnc1O[C@@H]1CN(Cc2ccccn2)[C@@H]2CCCO[C@@H]21`, for which the cytotoxicity at 10 µM amounted to 1.71%.

In the case of `Cc1ncnc2c1CCN(C(=O)Cc1ccccn1)CC2`, the cytotoxicity at 10 µM was found to be 8.12%.

Regarding `COc1nn(C)c2c1CCCN(C(=O)c1ccc3ccccc3n1)C2`, the cytotoxicity at 10 µM was 13.7%.

Consider `CN1CCC2(CC1)C(=O)N(CC1CC1)c1ccccc12`, for which the cytotoxicity at 10 µM came out at 3.21%.

Consider `O=C(C1CCOCC1)N1CCO[C@H]2[C@H](OCc3ccncc3)CC[C@@H]21`, for which the cytotoxicity at 10 µM is -2.53%.

On to `CN(C)C(=O)[C@H]1CC[C@@H]2[C@@H](CCN2Cc2ccccn2)O1`, for which the cytotoxicity at 10 µM worked out at 3.21%.

Turning to `O=c1[nH]c2cn(-c3ccccc3)c(=O)n2[nH]1`, the cytotoxicity at 10 µM is -11.5%.

Take `CCc1cc(NC2CCC(N)CC2)n2nc(C)c(C)c2n1` (stereo unspecified): the cytotoxicity at 10 µM is -4.33%.

`CSc1ncc(C(=O)N2C[C@@H]3CC[C@H]2CN(c2ncccn2)C3)cn1`: the cytotoxicity at 10 µM turned out to be 1.26%.

(Values after ChEMBL document CHEMBL4513216, “Probing the Open Global Health Chemical Diversity Library for Multistage-Active Starting Points for Next-Generation Antimalarials” (ACS Infect Dis, 2020).)
